Results taken from article PMC11389331 (BMC Biology, 2024).

Assays:
[1] = test system: B. dioryctriae; details: cited from earlier work
[2] = test system: B. dioryctriae; test: Y-tube olfactometer assay; assay type: in vivo, Baryscapus dioryctriae; details: 20 μL test chemical vs paraffin oil, chi-square test
Outline: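 Binary Y-tube (1.1 cm diameter, 6 cm base and arms, 60° between arms) used with wasps reared at 25 ± 1 °C, 50 ± 5% RH. One arm held 20 × 50 mm filter paper loaded with 20 μL test chemical; the other held 20 μL paraffin oil. After every five wasps, the tube was cleaned with dehydrated alcohol and air-dried, and odour sides were swapped.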

SMILES	effect on reproductive efficiency of B. dioryctriae [1]	behavioral response (attraction) of B. dioryctriae adults [2]
CCCCCC=C(C=O)CCCC [2-butyl-2-octenal]	significantly improve	–
C=C1CC[C@H]2O[C@]2(C)CC[C@@H]2[C@@H]1CC2(C)C [Caryophyllene oxide]	–	does not attract
CC1=CCC(C(C)C)=CC1 [g-Terpinene]	–	significantly attract
CC1=CCC2CC1C2(C)C (stereo not drawn) [α-Pinene]	–	significantly attract
